# Active and inactive are the calls of the source.
# Experiments:
# [1] = biological target: Hydroxycarboxylic acid receptor 1 (Homo sapiens) (UniProt Q9BXC0); assay: Binding affinity to GPR81
# [2] = species on record: Canis lupus familiaris; assay: (§1) Agonist activity at dog nicotinic acid receptor by [35S]GTPgammaS binding assay; type: functional
# Method in brief: (§2)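 [35S]GTPγS exchange functional assay on membranes from cells expressing the dog NA receptor; full agonism judged relative to NA; EC50 determined.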
# [3] = biological target: Hydroxycarboxylic acid receptor 3 (Homo sapiens) (UniProt P49019); assay: Binding affinity to GPR109B
# [4] = Bioavailability in mouse at 1.0 mg/kg, iv or 2 mg/kg, po; type: ADME, organism-based; conditions: in vivo
# [5] = Drug level in wild-type C57BL/6 mouse blood at 100 mg/kg, po after 15 mins; type: ADME, organism-based; design: dose 100 mg/kg, route oral
# Method in brief: (§3)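 Fed wild-type or NA receptor null mice on C57Bl/6 background dosed orally at 100 mpk; blood drawn 15 min postdose for plasma FFA and compound blood level; n = 8/group.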
# [6] = Toxicity in po dosed dog assessed as Cmax at which threshold dose of vasodilation occurs in ears by spectrocolorimetry; type: organism-based, Canis lupus familiaris; conditions: in vivo, read-out: Activity
# Method in brief: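 Oral dosing in conscious dogs; Cmax(TDV) = average maximal blood compound level at the threshold dose for vasodilation, which was assessed by ear spectrocolorimetry.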
# [7] = system: Rattus norvegicus; assay: Plasma concentration in rat at 100 mg/kg, ip; type: ADME, organism-based; design: dose 100 mg/kg, route intraperitoneal; conditions: in vivo
# [8] = system: Rattus norvegicus; assay: Toxicity in ip dosed rat assessed as induction of induction of flushing-mediated vasodilation in ears by laser doppler flowmetry; type: functional
# [9] = system: Rattus norvegicus; assay: Antilipolytic activity in rat assessed as reduction plasma free fatty acids levels at 100 mg/kg, po; type: functional; design: scale not given: the % may be the effect or the level left
# Method in brief: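 Conscious rats dosed orally, dose range 1–100 mpk; plasma FFA measured over 4 h and expressed relative to t = 0 level; n ≥ 5 per group.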
# [10] = Half life in mouse at 1.0 mg/kg, iv or 2 mg/kg, po; type: ADME, organism-based; conditions: in vivo
# [11] = Bioavailability in rhesus monkey at 1.0 mg/kg, iv or 2 mg/kg, po; type: ADME, organism-based, Macaca mulatta; conditions: in vivo
# Method in brief: (§4)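 PK: iv 1.0 mpk in DMSO/Tween-80/water (5:10:85) for rats, EtOH/PEG400/water (10:40:50) for dogs and monkeys; oral 2 mpk in 0.5% methylcellulose for rats and dogs.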
# [12] = system: Rattus norvegicus; assay: Toxicity in rat assessed as induction of induction of flushing-mediated vasodilation in ears at 100 mg/kg, sc by laser doppler flowmetry; type: functional, organism-based; design: dose 100 mg/kg
# Method in brief: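 Anesthetized rats dosed subcutaneously in a dose-ranging study; ear blood perfusion monitored by laser Doppler flowmetry; n ≥ 5 per group.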
# [13] = Half life in rhesus monkey at 1.0 mg/kg, iv or 2 mg/kg, po; type: ADME, organism-based, Macaca mulatta; conditions: in vivo; method in brief: as §4
# [14] = (§5) Half life in rat at 1.0 mg/kg, iv or 2 mg/kg, po; type: ADME, organism-based; conditions: in vivo; method in brief: as §4
# [15] = system: Rattus norvegicus; assay: Toxicity in rat assessed as induction of flushing-mediated vasodilation in ears at 100 mg/kg, sc by laser doppler flowmetry; conditions: in vivo
# [16] = Drug level in NA-receptor null C57BL/6 mouse blood at 100 mg/kg, po after 15 mins; type: ADME, organism-based; design: dose 100 mg/kg, route oral; method in brief: as §3
# [17] = biological target: T1, Cytochrome P450 2C8 (Homo sapiens, UniProt P10632); assay: Inhibition of CYP2C8; type: ADME
# T1 sequence (P10632 whole entry): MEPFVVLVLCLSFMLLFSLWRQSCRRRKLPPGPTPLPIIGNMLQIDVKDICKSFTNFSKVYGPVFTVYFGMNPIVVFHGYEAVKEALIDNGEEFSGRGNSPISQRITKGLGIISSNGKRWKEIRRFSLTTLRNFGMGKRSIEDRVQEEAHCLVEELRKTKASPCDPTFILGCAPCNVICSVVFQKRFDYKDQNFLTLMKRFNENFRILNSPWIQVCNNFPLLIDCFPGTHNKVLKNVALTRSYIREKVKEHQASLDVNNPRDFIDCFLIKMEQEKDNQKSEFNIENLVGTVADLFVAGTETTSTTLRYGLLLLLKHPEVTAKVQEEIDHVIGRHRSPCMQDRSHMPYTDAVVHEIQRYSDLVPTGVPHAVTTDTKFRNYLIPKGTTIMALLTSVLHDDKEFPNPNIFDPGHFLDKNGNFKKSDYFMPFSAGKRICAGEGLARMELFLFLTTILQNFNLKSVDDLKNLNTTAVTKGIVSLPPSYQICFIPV
# Method in brief: (§6)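 CYP2C8, 2D6 and 3A4 inhibition measured as IC50.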
# [18] = system: Canis familiaris; assay: Toxicity in po dosed dog assessed as threshold dose at which induction of flushing-mediated-vasodilation occurs in ears by spectrocolorimetry; type: functional, Canis lupus familiaris
# Method in brief: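 Conscious dogs dosed orally; flushing scored by ear spectrocolorimetry plus vocal and physical agitation; threshold dose = dose causing vasodilation in a subset of animals.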
# [19] = (§7) Volume of distribution in rat at 1.0 mg/kg, iv or 2 mg/kg, po; type: ADME, organism-based; conditions: in vivo; method in brief: as §4
# [20] = system: Rattus norvegicus; assay: Antilipolytic activity in po dosed rat assessed as reduction plasma free fatty acids levels
# [21] = Clearance in rhesus monkey at 1.0 mg/kg, iv or 2 mg/kg, po; type: ADME, organism-based, Macaca mulatta; conditions: in vivo; method in brief: as §4
# [22] = Clearance in rat at 1.0 mg/kg, iv or 2 mg/kg, po; type: ADME, organism-based; conditions: in vivo; method in brief: as §4
# [23] = system: Canis familiaris; assay: Antilipolytic activity in po dosed dog assessed as drug concentration causing maximum reduction plasma free fatty acids levels; type: functional, Canis lupus familiaris
# Method in brief: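 Dose-based dog measure: dose producing maximal plasma FFA suppression after oral dosing in fasted conscious dogs, read from oral dose-ranging FFA data.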
# [24] = as §1; type: functional, Canis lupus familiaris; method in brief: as §2
# [25] = Volume of distribution in rhesus monkey at 1.0 mg/kg, iv or 2 mg/kg, po; type: ADME, organism-based, Macaca mulatta; conditions: in vivo; method in brief: as §4
# [26] = biological target: Cytochrome P450 2D6 (Homo sapiens, UniProt P10635); assay: Inhibition of CYP2D6; type: ADME; method in brief: as §6
# [27] = Volume of distribution in dog at 1.0 mg/kg, iv or 2 mg/kg, po; type: ADME, organism-based, Canis lupus familiaris; conditions: in vivo; method in brief: as §4
# [28] = system: Mus musculus; assay: Antilipolytic activity in NA-receptor null C57BL/6 mouse assessed as reduction plasma free fatty acids levels at 100 mg/kg, po after 15 mins; type: functional, organism-based; design: dose 100 mg/kg; method in brief: as §3
# [29] = Clearance in dog at 1.0 mg/kg, iv or 2 mg/kg, po; type: ADME, organism-based, Canis lupus familiaris; conditions: in vivo; method in brief: as §4
# [30] = Clearance in mouse at 1.0 mg/kg, iv or 2 mg/kg, po; type: ADME, organism-based; conditions: in vivo
# [31] = (§8) Bioavailability in rat at 1.0 mg/kg, iv or 2 mg/kg, po; type: ADME, organism-based; conditions: in vivo; method in brief: as §4
# [32] = Bioavailability in dog at 1.0 mg/kg, iv or 2 mg/kg, po; type: ADME, organism-based, Canis lupus familiaris; conditions: in vivo; method in brief: as §4
# [33] = system: Canis familiaris; assay: Antilipolytic activity in dog assessed as reduction plasma free fatty acids levels at 100 mg/kg, po; type: functional, Canis lupus familiaris; design: scale not given: the % may be the effect or the level left
# Method in brief: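 Fasted conscious dogs dosed orally; plasma FFA followed over time relative to baseline; n = 3-7 per group.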
# [34] = system: Mus musculus; assay: Antilipolytic activity in wild-type C57BL/6 mouse assessed as reduction plasma free fatty acids levels at 100 mg/kg, po after 15 mins; type: functional; design: scale not given: the % may be the effect or the level left; method in brief: as §3
# [35] = system: Canis familiaris; assay: Antilipolytic activity in po dosed dog assessed as reduction plasma free fatty acids levels; conditions: Canis lupus familiaris
# [36] = system: Rattus norvegicus; assay: Toxicity in rat assessed as flushing-mediated vasodilation at 100 mg/kg, ip by laser doppler flowmetry; type: functional, organism-based; design: dose 100 mg/kg
# [37] = Half life in dog at 1.0 mg/kg, iv or 2 mg/kg, po; type: ADME, organism-based, Canis lupus familiaris; conditions: in vivo; method in brief: as §4
# [38] = Volume of distribution in mouse at 1.0 mg/kg, iv or 2 mg/kg, po; type: ADME, organism-based; conditions: in vivo
# [39] = biological target: Cytochrome P450 2C9 (Homo sapiens, UniProt P11712); assay: Inhibition of CYP2C9; type: ADME
# [40] = system: Rattus norvegicus; assay: as §5; type: ADME, organism-based; conditions: in vivo; method in brief: as §4
# [41] = system: Rattus norvegicus; assay: as §7; type: ADME, organism-based; conditions: in vivo; method in brief: as §4
# [42] = system: Rattus norvegicus; assay: as §8; type: ADME, organism-based; conditions: in vivo; method in brief: as §4
# Hydroxycarboxylic acid receptor 3 (Homo sapiens), sequence (P49019 whole entry): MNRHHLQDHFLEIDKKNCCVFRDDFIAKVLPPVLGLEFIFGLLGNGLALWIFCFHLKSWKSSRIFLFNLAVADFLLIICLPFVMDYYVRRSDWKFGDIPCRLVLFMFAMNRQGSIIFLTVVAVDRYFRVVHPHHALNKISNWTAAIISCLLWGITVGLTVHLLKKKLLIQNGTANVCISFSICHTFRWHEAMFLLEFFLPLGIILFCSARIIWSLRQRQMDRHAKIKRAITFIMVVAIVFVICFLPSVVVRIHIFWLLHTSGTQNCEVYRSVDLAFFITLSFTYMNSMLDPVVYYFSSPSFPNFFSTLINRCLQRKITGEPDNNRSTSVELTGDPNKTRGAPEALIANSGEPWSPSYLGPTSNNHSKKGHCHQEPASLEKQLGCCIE
# Hydroxycarboxylic acid receptor 1 (Homo sapiens), sequence (Q9BXC0 whole entry): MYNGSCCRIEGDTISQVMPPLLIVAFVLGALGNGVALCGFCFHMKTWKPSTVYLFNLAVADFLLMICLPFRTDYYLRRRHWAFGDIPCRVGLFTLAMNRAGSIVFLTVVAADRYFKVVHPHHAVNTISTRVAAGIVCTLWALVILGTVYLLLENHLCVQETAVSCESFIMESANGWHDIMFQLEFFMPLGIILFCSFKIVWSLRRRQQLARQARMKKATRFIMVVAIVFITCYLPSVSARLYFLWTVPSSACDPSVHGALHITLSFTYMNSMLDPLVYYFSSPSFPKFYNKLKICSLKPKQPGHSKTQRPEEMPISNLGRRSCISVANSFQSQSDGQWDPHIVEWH
# Cytochrome P450 2C9, sequence (P11712 whole entry): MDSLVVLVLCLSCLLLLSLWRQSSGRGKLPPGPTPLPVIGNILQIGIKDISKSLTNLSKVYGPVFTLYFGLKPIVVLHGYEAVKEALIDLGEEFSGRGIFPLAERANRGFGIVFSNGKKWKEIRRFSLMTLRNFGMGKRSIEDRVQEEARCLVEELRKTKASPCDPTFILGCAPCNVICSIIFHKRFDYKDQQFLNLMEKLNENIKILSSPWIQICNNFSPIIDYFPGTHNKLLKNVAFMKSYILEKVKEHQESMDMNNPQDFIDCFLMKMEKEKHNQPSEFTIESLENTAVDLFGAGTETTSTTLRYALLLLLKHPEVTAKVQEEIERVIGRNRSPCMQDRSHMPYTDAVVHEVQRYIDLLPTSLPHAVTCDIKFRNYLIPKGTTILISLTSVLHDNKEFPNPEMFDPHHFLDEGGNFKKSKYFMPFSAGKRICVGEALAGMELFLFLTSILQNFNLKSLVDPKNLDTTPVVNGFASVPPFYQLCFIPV
# Cytochrome P450 2D6, sequence (P10635 whole entry): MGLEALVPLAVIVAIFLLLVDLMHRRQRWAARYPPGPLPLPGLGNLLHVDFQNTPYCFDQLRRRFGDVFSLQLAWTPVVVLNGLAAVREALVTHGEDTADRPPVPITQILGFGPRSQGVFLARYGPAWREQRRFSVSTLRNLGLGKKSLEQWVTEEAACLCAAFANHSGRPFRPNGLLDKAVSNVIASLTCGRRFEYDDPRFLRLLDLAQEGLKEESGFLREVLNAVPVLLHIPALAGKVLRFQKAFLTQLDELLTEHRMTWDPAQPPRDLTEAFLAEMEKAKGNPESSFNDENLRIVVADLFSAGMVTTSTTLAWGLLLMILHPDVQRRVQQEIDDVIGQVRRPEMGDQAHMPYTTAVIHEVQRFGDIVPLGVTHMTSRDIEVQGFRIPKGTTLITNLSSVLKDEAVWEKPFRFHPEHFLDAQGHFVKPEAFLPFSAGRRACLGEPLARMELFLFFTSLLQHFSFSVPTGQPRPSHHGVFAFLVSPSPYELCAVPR
compound,measurement,setting,value
"CC(Cc1nc(-c2ccc(O)cn2)no1)C(=O)NC1=C(C(=O)O)CCCC1 (single isomer, unassigned) [listing 1 of 2 here]",Activity,[1],inactive
same,Activity,[2],Active
same,Activity,[3],inactive
CC(C)(Cc1nc(-c2ccc(O)cn2)no1)C(=O)NC1=C(C(=O)O)CCCC1,bioavailability,[4],45%
same,concentration at 0.25 h,[5],229 µM
same,Cmax,[6],182 µM
same,concentration,[7],555 µM
same,Activity,[8],560 µM
same,Activity,[9],85%
same,Activity,[1],inactive
same,half-life,[10],6.4 h
same,bioavailability,[11],14%
same,Activity,[12],Toxic
same,half-life,[13],4.9 h
same,half-life,[14],4.3 h
same,Activity,[15],Toxic
same,concentration at 0.25 h,[16],148 µM
same,IC50,[17],> 100 µM
same,Activity,[18],100 mg/kg
same,Vd,[19],0.15 L/kg
same,EC50,[20],67 µM
same,clearance,[21],0.024 L/h/kg
same,clearance,[22],0.024 L/h/kg
same,Activity,[23],10 mg/kg
same,EC50,[24],1.3 µM
same,Vd,[25],0.08 L/kg
same,IC50,[26],> 100 µM
same,Vd,[27],0.27 L/kg
same,Activity,[28],inactive
same,clearance,[29],0.108 L/h/kg
same,clearance,[30],0.078 L/h/kg
same,bioavailability,[31],24%
same,Activity,[3],inactive
same,bioavailability,[32],90%
same,Activity,[33],85%
same,Activity,[34],36%
same,EC50,[35],16.5 µM
same,Activity,[36],Toxic
same,half-life,[37],7.6 h
same,Vd,[38],0.2 L/kg
same,IC50,[39],39 µM
"CC(Cc1nc(-c2ccc(O)cn2)no1)C(=O)NC1=C(C(=O)O)CCCC1 (single isomer, unassigned) [listing 2 of 2 here]",half-life,[14],3.6 h
same,Vd,[19],0.21 L/kg
same,clearance,[22],0.066 L/h/kg
same,bioavailability,[31],19%
"CC(Cc1nc(-c2ccc(O)cn2)no1)C(=O)NC1=C(C(=O)O)CCCC1 (single isomer, unassigned; enantiomer B) [listing 1 of 2 here]",Activity,[1],inactive
same,Activity,[2],Active
same,Activity,[3],inactive
O=C(O)c1cccnc1 [NIACIN],Cmax,[6],14.6 µM
same,Activity,[8],9.4 µM
same,Activity,[18],3 mg/kg
same,EC50,[20],2.2 µM
same,Activity,[23],6 mg/kg
same,Activity,[28],inactive
same,Activity,[34],43%
same,EC50,[35],2.7 µM
"CC(Cc1nc(-c2ccc(O)cn2)no1)C(=O)NC1=C(C(=O)O)CCCC1 (single isomer, unassigned; enantiomer B) [listing 2 of 2 here]",t1/2,[40],4.1 h
same,Vd,[41],0.25 L/kg
same,F,[42],23%
O=C(CCc1nc(-c2ccc(O)cn2)no1)Nc1ccccc1C(=O)O,Activity,[1],inactive
same,Activity,[2],Active
same,Activity,[3],inactive
O=C(CCc1nc(-c2ccc(O)cn2)no1)NC1=C(C(=O)O)CCCC1,Activity,[1],inactive
same,half-life,[14],2 h
same,Vd,[19],0.11 L/kg
same,clearance,[22],0.12 L/h/kg
same,Activity,[2],Active
same,Vd,[27],0.18 L/kg
same,clearance,[29],0.078 L/h/kg
same,bioavailability,[31],22%
same,Activity,[3],inactive
same,bioavailability,[32],33%
same,half-life,[37],2.1 h
